{"source": "ChEMBL document CHEMBL3872205", "about": "“Design, synthesis and evaluation of novel potent angiotensin II receptor 1 antagonists” (Eur J Med Chem, 2016)", "key": {"[1]": {"system": "Rattus norvegicus", "experiment": "Antihypertensive activity in spontaneous hypertensive rat model assessed as reduction in mean blood pressure at 10 mg/kg, po after 4 hrs", "type": "functional", "summary_of_the_method": "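Male SHRs (250 ± 20 g) were randomized, 6 per group. Compound was suspended in 0.5% sodium carboxymethyl cellulose and given orally; vehicle-only negative control. Mean blood pressure was calculated as (SBP − DBP)/3 + DBP from systolic and diastolic readings over the time course. Data are mean ± SD, with p < 0.05 taken as significant.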"}, "[2]": {"experiment": "AUC (0 to infinity) in Wistar rat plasma at 10 mg/kg, po by HPLC analysis", "type": "ADME, organism-based", "parameters": "dose 10 mg/kg, route oral, time infinity", "summary_of_the_method": "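Male Wistar rats (180 ± 20 g, n = 6 per group) got one oral dose. Heparinized blood was taken by retro-orbital puncture before dosing and at 0.5–72 h. Plasma was spun at 4000 × g, 4 °C, 10 min, spiked with internal standard and protein-precipitated with acetonitrile. Analysis was reverse-phase C18 HPLC (0.02 mol/L KH2PO4 55%/acetonitrile 45%, 1.0 mL/min). Calibration used 0.1–10 µg/mL, peak-height ratio, weighting concentration^-2.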"}, "[3]": {"experiment": "MRT (0 to 72 hrs) in Wistar rat plasma at 15 mg/kg, po by HPLC analysis", "type": "ADME, organism-based", "summary_of_the_method": "(§1)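 Male Wistar rats (180 ± 20 g), 6 per dose group, each given a single oral dose. Blood was drawn by retro-orbital puncture into heparin at predose and at 0.5, 1, 2, 4, 6, 8, 12, 24, 48 and 72 h, then spun at 4000 × g and 4 °C. Plasma with internal standard was acetonitrile-precipitated, filtered and run on reverse-phase C18 HPLC (0.02 mol/L KH2PO4 55% / acetonitrile 45%, 1.0 mL/min). Calibration standards were 0.1–10 µg/mL, fitted by peak-height ratio with 1/conc² weighting.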"}, "[4]": {"experiment": "MRT (0 to infinity) in Wistar rat plasma at 10 mg/kg, po by HPLC analysis", "type": "ADME, organism-based", "summary_of_the_method": "as §1"}, "[5]": {"experiment": "Half life in Wistar rat plasma at 10 mg/kg, po by HPLC analysis", "type": "ADME, organism-based"}, "[6]": {"experiment": "AUC (0 to 72 hrs) in Wistar rat Heart at 15 mg/kg, po by HPLC analysis", "type": "ADME, organism-based", "parameters": "time < 72 hr, dose 15 mg/kg, route oral", "summary_of_the_method": "(§2)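 Wistar rats (180 ± 20 g) were dosed orally at 10, 15 or 30 mg/kg. Heart, liver, spleen, lung, kidney and brain were collected at 0–72 h (n = 6 per point). Tissue was rinsed, blotted and homogenized in saline (0.25 g/1 mL), then spun at 10,000 × g. Supernatant was methanol-extracted, dried under nitrogen at 50 °C, reconstituted in methanol and run on C18 HPLC (acetonitrile 60%/water 40%, 1.0 mL/min).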"}, "[7]": {"experiment": "AUC (0 to 72 hrs) in Wistar rat Heart at 30 mg/kg, po by HPLC analysis", "type": "ADME, organism-based", "parameters": "time < 72 hr, dose 30 mg/kg, route oral", "summary_of_the_method": "as §2"}, "[8]": {"experiment": "MRT (0 to 72 hrs) in Wistar rat Heart at 10 mg/kg, po by HPLC analysis", "type": "ADME, organism-based", "summary_of_the_method": "(§3)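 Tissue distribution in male Wistar rats given oral 10, 15 or 30 mg/kg; heart, liver, spleen, lung, kidney and brain collected predose and 0.5–72 h post-dose (n = 6 per time). Tissue rinsed in saline, homogenised 0.25 g/1 mL saline, methanol extraction, dried under nitrogen, reconstituted in methanol. Analysis by reverse-phase C18 HPLC, acetonitrile/water 60:40, 1.0 mL/min, ambient temperature.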"}, "[9]": {"experiment": "Half life in Wistar rat Heart at 10 mg/kg, po by HPLC analysis", "type": "ADME, organism-based", "summary_of_the_method": "as §3"}, "[10]": {"experiment": "Tmax in Wistar rat Heart at 15 mg/kg, po by HPLC analysis", "type": "ADME, organism-based", "summary_of_the_method": "(§4)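 Male Wistar rats (180 ± 20 g) received a single oral dose of 10, 15 or 30 mg/kg. Tissues were collected at 0, 0.5, 1, 2, 4, 6, 8, 12, 24, 48 and 72 h (n = 6 per point). Samples of 0.25 g were rinsed, then homogenized in saline (0.25 g/1 mL) and centrifuged at 10,000 × g. Supernatant was methanol-extracted, dried under nitrogen at 50 °C and reconstituted in methanol. Analysis was by C18 HPLC (acetonitrile 60% / water 40%, 1.0 mL/min).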"}, "[11]": {"experiment": "Tmax in Wistar rat Heart at 30 mg/kg, po by HPLC analysis", "type": "ADME, organism-based", "summary_of_the_method": "as §4"}, "[12]": {"experiment": "AUC (0 to infinity) in Wistar rat liver at 10 mg/kg, po by HPLC analysis", "type": "ADME, organism-based", "parameters": "dose 10 mg/kg, route oral, time infinity", "summary_of_the_method": "as §2"}, "[13]": {"experiment": "MRT (0 to 72 hrs) in Wistar rat liver at 15 mg/kg, po by HPLC analysis", "type": "ADME, organism-based", "summary_of_the_method": "as §4"}, "[14]": {"experiment": "MRT (0 to infinity) in Wistar rat liver at 30 mg/kg, po by HPLC analysis", "type": "ADME, organism-based", "summary_of_the_method": "as §4"}, "[15]": {"experiment": "Tmax in Wistar rat liver at 15 mg/kg, po by HPLC analysis", "type": "ADME, organism-based", "summary_of_the_method": "as §4"}, "[16]": {"experiment": "Cmax in Wistar rat liver at 30 mg/kg, po by HPLC analysis", "type": "ADME, organism-based", "parameters": "dose 30 mg/kg, route oral", "summary_of_the_method": "as §3"}, "[17]": {"experiment": "AUC (0 to infinity) in Wistar rat spleen at 30 mg/kg, po by HPLC analysis", "type": "ADME, organism-based", "parameters": "dose 30 mg/kg, route oral, time infinity", "summary_of_the_method": "as §2"}, "[18]": {"experiment": "Tmax in Wistar rat spleen at 30 mg/kg, po by HPLC analysis", "type": "ADME, organism-based"}, "[19]": {"experiment": "Cmax in Wistar rat spleen at 10 mg/kg, po by HPLC analysis", "type": "ADME, organism-based", "parameters": "dose 10 mg/kg, route oral", "summary_of_the_method": "as §3"}, "[20]": {"experiment": "AUC (0 to 72 hrs) in Wistar rat lung at 10 mg/kg, po by HPLC analysis", "type": "ADME, organism-based", "parameters": "time < 72 hr, dose 10 mg/kg, route oral", "summary_of_the_method": "as §2"}, "[21]": {"experiment": "AUC (0 to infinity) in Wistar rat lung at 10 mg/kg, po by HPLC analysis", "type": "ADME, organism-based", "parameters": "dose 10 mg/kg, time infinity, route oral", "summary_of_the_method": "as §2"}, "[22]": {"experiment": "MRT (0 to 72 hrs) in Wistar rat lung at 30 mg/kg, po by HPLC analysis", "type": "ADME, organism-based", "summary_of_the_method": "as §4"}, "[23]": {"experiment": "MRT (0 to infinity) in Wistar rat lung at 30 mg/kg, po by HPLC analysis", "type": "ADME, organism-based", "summary_of_the_method": "as §4"}, "[24]": {"experiment": "Tmax in Wistar rat lung at 10 mg/kg, po by HPLC analysis", "type": "ADME, organism-based", "summary_of_the_method": "as §4"}, "[25]": {"experiment": "Cmax in Wistar rat lung at 30 mg/kg, po by HPLC analysis", "type": "ADME, organism-based", "parameters": "dose 30 mg/kg, route oral", "summary_of_the_method": "as §3"}, "[26]": {"experiment": "MRT (0 to 72 hrs) in Wistar rat kidney at 10 mg/kg, po by HPLC analysis", "type": "ADME, organism-based", "summary_of_the_method": "as §3"}, "[27]": {"experiment": "Half life in Wistar rat kidney at 30 mg/kg, po by HPLC analysis", "type": "ADME, organism-based", "summary_of_the_method": "as §3"}, "[28]": {"experiment": "Tmax in Wistar rat kidney at 30 mg/kg, po by HPLC analysis", "type": "ADME, organism-based", "summary_of_the_method": "as §4"}, "[29]": {"experiment": "AUC (0 to 72 hrs) in Wistar rat brain at 15 mg/kg, po by HPLC analysis", "type": "ADME, organism-based", "parameters": "dose 15 mg/kg, time < 72 hr, route oral", "summary_of_the_method": "as §2"}, "[30]": {"experiment": "AUC (0 to infinity) in Wistar rat brain at 15 mg/kg, po by HPLC analysis", "type": "ADME, organism-based", "parameters": "dose 15 mg/kg, time infinity, route oral", "summary_of_the_method": "as §2"}, "[31]": {"experiment": "MRT (0 to 72 hrs) in Wistar rat brain at 30 mg/kg, po by HPLC analysis", "type": "ADME, organism-based", "summary_of_the_method": "as §3"}, "[32]": {"experiment": "MRT (0 to infinity) in Wistar rat brain at 30 mg/kg, po by HPLC analysis", "type": "ADME, organism-based", "summary_of_the_method": "as §4"}, "[33]": {"experiment": "Half life in Wistar rat brain at 15 mg/kg, po by HPLC analysis", "type": "ADME, organism-based", "summary_of_the_method": "as §3"}, "[34]": {"experiment": "Tmax in Wistar rat brain at 10 mg/kg, po by HPLC analysis", "type": "ADME, organism-based", "summary_of_the_method": "as §4"}, "[35]": {"experiment": "Tmax in Wistar rat brain at 15 mg/kg, po by HPLC analysis", "type": "ADME, organism-based", "summary_of_the_method": "as §4"}}, "data": [{"smiles": "CCCCC1=NC2(CCCC2)C(=O)N1Cc1ccc2c(ccn2-c2ccccc2-c2nnn[nH]2)c1", "values": [{"measurement": "Activity", "setting": "[1]", "result": 28.39, "unit": "mmHg"}, {"measurement": "AUC(0-inf)", "setting": "[2]", "result": 6690, "unit": "ng·h/mL"}, {"measurement": "MRT last", "setting": "[3]", "result": 10.2, "unit": "h"}, {"measurement": "MRT inf", "setting": "[4]", "result": 6.61, "unit": "h"}, {"measurement": "half-life", "setting": "[5]", "result": 596, "unit": "min"}, {"measurement": "AUC(0-t) at 72 h", "setting": "[6]", "result": 5840, "unit": "ng·h/mL"}, {"measurement": "AUC(0-t) at 72 h", "setting": "[7]", "result": 7360, "unit": "ng·h/mL"}, {"measurement": "MRT last", "setting": "[8]", "result": 7.68, "unit": "h"}, {"measurement": "half-life", "setting": "[9]", "result": 1020, "unit": "min"}, {"measurement": "Tmax", "setting": "[10]", "result": 4.67, "unit": "h"}, {"measurement": "Tmax", "setting": "[11]", "result": 4.8, "unit": "h"}, {"measurement": "AUC(0-inf)", "setting": "[12]", "result": 3320, "unit": "ng·h/mL"}, {"measurement": "MRT last", "setting": "[13]", "result": 4.77, "unit": "h"}, {"measurement": "MRT inf", "setting": "[14]", "result": 5.49, "unit": "h"}, {"measurement": "Tmax", "setting": "[15]", "result": 2, "unit": "h"}, {"measurement": "Cmax", "setting": "[16]", "result": 2000, "unit": "ng/mL"}, {"measurement": "AUC(0-inf)", "setting": "[17]", "result": 21000, "unit": "ng·h/mL"}, {"measurement": "Tmax", "setting": "[18]", "result": 2, "unit": "h"}, {"measurement": "Cmax", "setting": "[19]", "result": 348, "unit": "ng/mL"}, {"measurement": "AUC(0-t) at 72 h", "setting": "[20]", "result": 745, "unit": "ng·h/mL"}, {"measurement": "AUC(0-inf)", "setting": "[21]", "result": 745, "unit": "ng·h/mL"}, {"measurement": "MRT last", "setting": "[22]", "result": 4.85, "unit": "h"}, {"measurement": "MRT inf", "setting": "[23]", "result": 4.1, "unit": "h"}, {"measurement": "Tmax", "setting": "[24]", "result": 2, "unit": "h"}, {"measurement": "Cmax", "setting": "[25]", "result": 396, "unit": "ng/mL"}, {"measurement": "MRT last", "setting": "[26]", "result": 21, "unit": "h"}, {"measurement": "half-life", "setting": "[27]", "result": 1340, "unit": "min"}, {"measurement": "Tmax", "setting": "[28]", "result": 2, "unit": "h"}, {"measurement": "AUC(0-t) at 72 h", "setting": "[29]", "result": 1180, "unit": "ng·h/mL"}, {"measurement": "AUC(0-inf)", "setting": "[30]", "result": 1180, "unit": "ng·h/mL"}, {"measurement": "MRT last", "setting": "[31]", "result": 9.03, "unit": "h"}, {"measurement": "MRT inf", "setting": "[32]", "result": 9.02, "unit": "h"}, {"measurement": "half-life", "setting": "[33]", "result": 155, "unit": "min"}, {"measurement": "Tmax", "setting": "[34]", "result": 6.67, "unit": "h"}, {"measurement": "Tmax", "setting": "[35]", "result": 4.83, "unit": "h"}]}]}
